Legend:
[1] = substrate: Nc1ncnc2c1ncn2[C@@H]1O[C@H](COP(=O)(O)O)[C@@H](OP(=O)(O)COCCn2cnc3ncnc(N)c32)[C@H]1O; experiment: (§1) Michaelis rate constant is determined by the Lineweaver and Burk method against PRPP synthetase
Summary of the method: (§2)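 PRPP synthetase reaction in 10.0 mM potassium phosphate buffer (pH 8.0) with 5.0 mM MgCl₂, 2.5 mM PRPP, 0.04 unit enzyme and AMP or test nucleotide. Reactions ran linearly and were stopped with MeOH after 4 h. Diphosphate or ATP formation was analysed by anion-exchange HPLC. Inhibition was measured at different AMP concentrations plus inhibitor, with 0.002 unit enzyme, 37 °C, 15 min, ATP formation followed by HPLC.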

[2] = substrate: Nc1ncnc2ncn(CCOCP(=O)(O)O)c12; experiment: as §1; summary of the method: as §2
[3] = substrate: COC1=C(OC)/C(=C/COP(=O)(O)COCCn2cnc3c(N)ncnc32)OC1=O; experiment: (§3) Michaelis rate constant is determined by the Lineweaver and Burk method against adenosine deaminase
Summary of the method: (§4)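 Reaction velocity measured as µmol/min per mg enzyme across substrate concentrations.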

[4] = substrate: COC1=C(OC)/C(=C/COP(=O)(O)OC[C@H]2O[C@@H](n3cnc4c(N)ncnc43)[C@H](O)[C@@H]2OP(=O)(O)COCCn2cnc3ncnc(N)c32)OC1=O; experiment: as §3; summary of the method: as §4
[5] = substrate: Nc1ncnc2c1ncn2[C@@H]1O[C@H](COP(=O)(O)O)[C@@H](OP(=O)(O)COCCn2cnc3ncnc(N)c32)[C@H]1O; experiment: as §3; summary of the method: as §4
[6] = substrate: Nc1ncnc2ncn(CCOCP(=O)(O)O)c12; experiment: as §3; summary of the method: as §4
[7] = substrate: Nc1ncnc2ncn(COCCO)c12; experiment: as §3; summary of the method: as §4
[8] = substrate: Nc1nc(O)c2c(ncn2COCCO)n1; settings: herpes simplex virus
[9] = substrate: Nc1ncnc2c1ncn2COCCO; settings: herpes simplex virus
[10] = substrate: Nc1ncnc2c1ncn2[C@@H]1O[C@H](CO)[C@@H](O)[C@@H]1O; settings: herpes simplex virus
[11] = substrate: Nc1ncnc2ncn(COCCO)c12; settings: herpes simplex virus
[12] = substrate: Nc1nc(O)c2c(ncn2COCCO)n1; settings: Chlorocebus sabaeus; Vero
[13] = substrate: Nc1nc2c(ncn2COCCO)c(=O)[nH]1; settings: Chlorocebus sabaeus; Vero

B1: Phosphoribosyl pyrophosphate synthase-associated protein 2 (Homo sapiens), O60256 (protein)
chain: MFCVTPPELETKMNITKGGLVLFSANSNSSCMELSKKIAERLGVEMGKVQVYQEPNRETRVQIQESVRGKDVFIIQTVSKDVNTTIMELLIMVYACKTSCAKSIIGVIPYFPYSKQCKMRKRGSIVSKLLASMMCKAGLTHLITMDLHQKEIQGFFNIPVDNLRASPFLLQYIQEEIPDYRNAVIVAKSPASAKRAQSFAERLRLGIAVIHGEAQDAESDLVDGRHSPPMVRSVAAIHPSLEIPMLIPKEKPPITVVGDVGGRIAIIVDDIIDDVDSFLAAAETLKERGAYKIFVMATHGLLSSDAPRRIEESAIDEVVVTNTIPHEVQKLQCPKIKTVDISMILSEAIRRIHNGESMSYLFRNIGLDD
**Q.** Which Km [1] does the source give for B1 here?
**A.** Its Km is 570 µM.

**Q.** What about the Km [2] of the same protein?
**A.** The Km was 4800 µM.

B2: Adenosine deaminase (Bos taurus), P56658 (protein)
chain: MAQTPAFNKPKVELHVHLDGAIKPETILYYGRKRGIALPADTPEELQNIIGMDKPLSLPEFLAKFDYYMPAIAGCREAVKRIAYEFVEMKAKDGVVYVEVRYSPHLLANSKVEPIPWNQAEGDLTPDEVVSLVNQGLQEGERDFGVKVRSILCCMRHQPSWSSEVVELCKKYREQTVVAIDLAGDETIEGSSLFPGHVKAYAEAVKSGVHRTVHAGEVGSANVVKEAVDTLKTERLGHGYHTLEDATLYNRLRQENMHFEVCPWSSYLTGAWKPDTEHPVVRFKNDQVNYSLNTDDPLIFKSTLDTDYQMTKNEMGFTEEEFKRLNINAAKSSFLPEDEKKELLDLLYKAYGMPSPASAEQCL
**Q.** B2 was tested. Which Km [3] did it give?
**A.** The Km was greater than 800 µM.

**Q.** What about the Km [4] of the same protein?
**A.** Its Km is 640 µM.

**Q.** And the Km [5]?
**A.** The Km was 160 µM.

**Q.** And the Km [6]?
**A.** The Km was greater than 800 µM.

**Q.** And the Km [7]?
**A.** The Km was 200 µM.

B3: Thymidine kinase, cytosolic (Homo sapiens), P04183 (protein)
chain: MSCINLPTVLPGSPSKTRGQIQVILGPMFSGKSTELMRRVRRFQIAQYKCLVIKYAKDTRYSSSFCTHDRNTMEALPACLLRDVAQEALGVAVIGIDEGQFFPDIVEFCEAMANAGKTVIVAALDGTFQRKPFGAILNLVPLAESVVKLTAVCMECFREAAYTKRLGTEKEVEVIGGADKYHSVCRLCYFKKASGQPAGPDNKENCPVPGKPGEAVAARKLFAPQQILQCSPAN
**Q.** B3 was tested. Which Km [8] did it give?
**A.** The Km was 12.8 µM.

**Q.** And the Km [9]?
**A.** The Km was 2 µM.

**Q.** And the Km [10]?
**A.** Its Km is 1.5 µM.

**Q.** What about the Km [11] of the same protein?
**A.** Its Km is 30 µM.

**Q.** What about the Km [12] of the same protein?
**A.** The Km was 18.3 µM.

**Q.** What about the Km [13] of the same protein?
**A.** Its Km is 2.2 µM.

— ChEMBL document CHEMBL1134666, “Design, synthesis, and biological evaluation of novel nucleoside and nucleotide analogues as agents against DNA viruses and/or retroviruses” (J Med Chem, 2001)
